Experiments:
[1] = target: T1, Neuropeptide Y receptor type 5 (Homo sapiens, UniProt Q15761); assay: Binding affinity to human NPY5 receptor
T1 sequence (Q15761 whole entry): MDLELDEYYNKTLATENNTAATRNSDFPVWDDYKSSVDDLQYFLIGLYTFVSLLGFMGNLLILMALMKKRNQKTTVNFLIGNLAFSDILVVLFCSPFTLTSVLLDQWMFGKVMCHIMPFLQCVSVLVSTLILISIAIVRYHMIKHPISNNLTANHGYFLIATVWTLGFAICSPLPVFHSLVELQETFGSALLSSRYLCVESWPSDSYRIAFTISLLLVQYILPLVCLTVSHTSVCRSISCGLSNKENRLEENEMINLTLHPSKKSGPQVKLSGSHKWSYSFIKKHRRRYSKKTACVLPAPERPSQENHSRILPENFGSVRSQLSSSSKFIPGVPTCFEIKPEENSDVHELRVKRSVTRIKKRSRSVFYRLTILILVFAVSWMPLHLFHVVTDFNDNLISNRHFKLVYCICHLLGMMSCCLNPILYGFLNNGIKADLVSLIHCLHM

[2] = target: T1, Neuropeptide Y receptor type 5; assay: Antagonist activity at human NPY5 receptor assessed as calcium mobilization by FLIPR assay; format: functional
[3] = target: T2, Neuropeptide Y receptor type 2 (Homo sapiens, UniProt P49146); assay: Antagonist activity at human NPY2 receptor assessed as calcium mobilization by FLIPR assay; format: functional
T2 sequence (P49146 whole entry): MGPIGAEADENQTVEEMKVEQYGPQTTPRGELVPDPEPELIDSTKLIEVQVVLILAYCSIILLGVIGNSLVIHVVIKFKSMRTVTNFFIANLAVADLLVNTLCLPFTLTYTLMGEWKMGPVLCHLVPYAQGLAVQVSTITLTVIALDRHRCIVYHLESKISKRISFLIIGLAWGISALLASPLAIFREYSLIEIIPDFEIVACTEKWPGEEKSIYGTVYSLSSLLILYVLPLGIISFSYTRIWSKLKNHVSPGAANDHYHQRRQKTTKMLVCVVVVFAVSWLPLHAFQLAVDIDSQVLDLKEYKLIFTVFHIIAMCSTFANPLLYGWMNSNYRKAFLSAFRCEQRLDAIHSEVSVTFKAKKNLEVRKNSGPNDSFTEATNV

Liver microsomes [4] = assay: Intrinsic clearance in rat liver microsome; format: ADME
Liver microsomes [5] = assay: Intrinsic clearance in human liver microsome; format: ADME
[6] = target: Neuropeptide Y receptor type 4 (Homo sapiens, UniProt P50391); assay: Antagonist activity at human NPY4 receptor assessed as calcium mobilization by FLIPR assay; format: functional
[7] = Drug uptake in rat brain at 10 mg/kg, po after 4 hrs; format: ADME, organism-based; design: dose 10 mg/kg, route oral; conditions: read-out: Drug uptake
Outline: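 Rat single oral dose of 10 mg/kg, two animals; plasma and brain homogenate levels measured at 4 h and averaged; quantification limit 2 ng/mL plasma, 2 ng/g brain.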

[8] = target: T3, Neuropeptide Y receptor type 1 (Homo sapiens, UniProt P25929); assay: Antagonist activity at human NPY1 receptor assessed as calcium mobilization by FLIPR assay; format: functional
T3 sequence (P25929 whole entry): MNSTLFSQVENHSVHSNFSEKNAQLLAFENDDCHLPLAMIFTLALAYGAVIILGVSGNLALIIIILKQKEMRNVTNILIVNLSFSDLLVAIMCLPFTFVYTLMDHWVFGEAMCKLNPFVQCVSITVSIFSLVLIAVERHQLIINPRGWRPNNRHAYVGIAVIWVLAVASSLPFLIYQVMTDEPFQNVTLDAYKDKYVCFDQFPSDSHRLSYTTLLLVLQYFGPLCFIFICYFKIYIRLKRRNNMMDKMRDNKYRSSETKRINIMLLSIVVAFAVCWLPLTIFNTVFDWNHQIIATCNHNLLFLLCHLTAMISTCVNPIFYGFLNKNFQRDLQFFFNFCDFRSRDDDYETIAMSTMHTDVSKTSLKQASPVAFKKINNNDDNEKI

[9] = Plasma concentration in rat at 10 mg/kg, po after 4 hrs; format: ADME, organism-based; design: dose 10 mg/kg, route oral
Outline: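 Single oral dose of 10 mg/kg in rats, two animals. Plasma was sampled at 4 h and the two values averaged. LOQ 2 ng/mL.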

Rattus norvegicus = assay: Antistress activity against chronic mild stress Sprague-Dawley rat model assessed as increase sucrose consumption at 5 mg/kg, ip bid measured after 4 weeks; format: functional; conditions: route intraperitoneal
[10] = target: T3, Neuropeptide Y receptor type 1; assay: Binding affinity to NPY1 receptor
[11] = target: T1, Neuropeptide Y receptor type 5; assay: Binding affinity to NPY5 receptor

Chain of Neuropeptide Y receptor type 4 (P50391 whole entry): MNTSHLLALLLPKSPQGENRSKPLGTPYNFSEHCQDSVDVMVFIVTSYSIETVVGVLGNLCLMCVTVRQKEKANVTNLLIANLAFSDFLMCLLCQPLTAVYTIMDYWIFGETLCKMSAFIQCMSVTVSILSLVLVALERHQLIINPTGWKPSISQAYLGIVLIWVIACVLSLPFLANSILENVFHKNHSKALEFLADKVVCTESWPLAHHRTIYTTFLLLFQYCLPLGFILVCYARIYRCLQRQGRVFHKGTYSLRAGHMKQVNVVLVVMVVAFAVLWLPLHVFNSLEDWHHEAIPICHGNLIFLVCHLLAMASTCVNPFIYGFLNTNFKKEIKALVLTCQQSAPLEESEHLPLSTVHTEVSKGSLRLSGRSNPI

Row | SMILES | Ki [1] [nM] | IC50 [2] [nM] | further results
1 | CC(C)S(=O)(=O)NCCCCCNc1nc2c(s1)CCCc1ccc(F)cc1-2 | 46 | 98.7 | 
2 | O=S(=O)(NC[C@H]1CC[C@H](Nc2nc3c(s2)CCSc2ccccc2-3)CC1)c1cccs1 | 1.9 | 3.8 | IC50 [3]: > 1000 nM; CL (Liver microsomes [4]): 120 mL/min; CL (Liver microsomes [5]): 6.9 L/min; IC50 [6]: > 1000 nM; concentration at 4 h [7]: 10 ng/g; IC50 [8]: > 1000 nM; concentration at 4 h [9]: 8 ng/mL
3 | O=S(=O)(CC(F)(F)F)NCCCCNc1nc2c(s1)CCCc1ccc(F)cc1-2 | 3.4 | 1.9 | 
4 | O=S(=O)(NC[C@H]1CC[C@H](Nc2nc3c(s2)CCSc2ccccc2-3)CC1)c1cccc2ccccc12 | 13.9 | 43.6 | 
5 | CS(=O)(=O)NCCCCCNc1nc2c(s1)CCSc1ccc(F)cc1-2 | 1.7 |  | CL (Liver microsomes [4]): 89 mL/min; CL (Liver microsomes [5]): 6.8 L/min; concentration at 4 h [7]: 140 ng/g; concentration at 4 h [9]: 61 ng/mL
6 | CCS(=O)(=O)NCCCCCNc1nc2c(s1)CCCc1ccc(F)cc1-2 | 0.9 | 1.3 | 
7 | COc1ccc(C)cc1S(=O)(=O)NC[C@H]1CC[C@H](Nc2nc3c(s2)CCSc2ccccc2-3)CC1 | 4.9 | 34.6 | IC50 [3]: > 1000 nM; IC50 [6]: > 1000 nM; IC50 [8]: > 1000 nM
8 | CCS(=O)(=O)NC[C@H]1CC[C@H](Nc2nc3c(s2)CCSc2ccccc2-3)CC1 | 2.8 | 30.8 | IC50 [3]: > 1000 nM; IC50 [6]: > 1000 nM; IC50 [8]: > 1000 nM
9 | CS(=O)(=O)NCCCCCNc1nc2c(s1)CCCc1ccc(F)cc1-2 |  | 0.9 | 
10 | CS(=O)(=O)NC[C@H]1CC[C@H](Nc2nc3c(s2)CCOc2ccccc2-3)CC1 | 16.1 | 3.9 | 
11 | O=S(=O)(CC(F)(F)F)NCCCCCNc1nc2c(s1)CCCc1ccc(F)cc1-2 | 7.5 | 9.9 | 
12 | CC(C)S(=O)(=O)NCCOCCNc1nc2c(s1)CCCc1ccc(F)cc1-2 | 2.4 |  | 
13 | CN(C)CCC[C@@]1(c2ccc(F)cc2)OCc2cc(C#N)ccc21 [ESCITALOPRAM] |  |  | Activity (Rattus norvegicus): >10%
14 | Cn1cnc(S(=O)(=O)NC[C@H]2CC[C@H](Nc3nc4c(s3)CCSc3ccccc3-4)CC2)c1 | 21.5 | 10.4 | 
15 | CS(=O)(=O)NC[C@H]1CC[C@H](Nc2nc3c(s2)CCCc2ccc(F)cc2-3)CC1 | 1.1 |  | 
16 | COc1cccc2c1OCCc1sc(N[C@H]3CC[C@H](CNS(C)(=O)=O)CC3)nc1-2 | 1.1 |  | 
17 | COc1ccccc1CNCCCCCCNCCSSCCNCCCCCCNCc1ccccc1OC [BENEXTRAMINE] |  |  | Ki [10]: 1800 nM; Ki [11]: 5000 nM
18 | COc1ccc2c(c1)OCCc1sc(NC[C@H]3CC[C@H](NS(C)(=O)=O)CC3)nc1-2 | 6.7 |  | 
19 | CS(=O)(=O)NCCCCCNc1nc2c(s1)CCSc1ccccc1-2 | 8.8 | 5 | 
20 | CS(=O)(=O)N[C@H]1CC[C@H](Nc2nc3c(s2)CCCc2ccc(F)cc2-3)CC1 | 27 | 8.8 | 
21 | CCS(=O)(=O)NCCCCCNc1nc2c(s1)CCSc1ccccc1-2 | 0.8 | 0.6 | concentration at 4 h [9]: 14 ng/mL

From ChEMBL document CHEMBL1833793 (Bioorg Med Chem Lett, 2011)
